In data set [1] the test system is P388. Nature of the data set: Antitumor activity against mouse P388 cells allografted in CD2F1 mouse assessed as increase in mouse survival at 80 mg/kg, ip of total 9 doses starting 24 hrs post tumor inoculation measured on day 5 of inoculation relative to control. The data set is classed as functional. The note with it: route intraperitoneal. In outline:
(§1)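 Male CD2F1 mice inoculated ip with 6×10^6 P388 leukemia cells. Dosing was ip as a suspension in distilled water–Tween 80, nine daily doses starting 24 h after inoculation. Activity was read as median survival time of treated vs control mice (% T/C); % T/C ≥ 120 was considered significant. Groups were 6 mice.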

For data set [2], the system named is Mus musculus. Kind of data set: Toxicity in mouse P388 cells allografted CD2F1 mouse assessed as body weight loss at 40 mg/kg, ip of total 9 doses starting 24 hrs post tumor inoculation measured on day 5 of inoculation relative to control. The data set is classed as organism-based. As to conditions: in vivo. On the set-up: dose 40 mg/kg, route intraperitoneal. In outline: (§2)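 Male CD2F1 mice inoculated ip with 6×10^6 P388 leukemia cells. Compounds given ip as distilled water–Tween 80 suspension, nine daily doses starting 24 h after inoculation; six mice per dose group. Treated-minus-control body-weight change (T − C) and toxicity-day survivors recorded on day 5 (4 days after first dose).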

For data set [3], the system named is Mus musculus. Kind of data set: Toxicity in mouse P388 cells allografted CD2F1 mouse assessed as body weight loss at 20 mg/kg, ip of total 9 doses starting 24 hrs post tumor inoculation measured on day 5 of inoculation relative to control. The data set is classed as organism-based. On the set-up: dose 20 mg/kg, route intraperitoneal. The note with it: in vivo. In outline:
as §2

Data set [4] concerns Mus musculus. Kind of data set: Toxicity in mouse P388 cells allografted CD2F1 mouse assessed as body weight loss at 10 mg/kg, ip of total 9 doses starting 24 hrs post tumor inoculation measured on day 5 of inoculation relative to control. The data set is classed as organism-based. On the set-up: dose 10 mg/kg, route intraperitoneal. The note with it: in vivo. In outline: as §2

Data set [5] relates to Mus musculus. Nature of the data set: Toxicity in mouse P388 cells allografted CD2F1 mouse assessed as body weight loss at 5 mg/kg, ip of total 9 doses starting 24 hrs post tumor inoculation measured on day 5 of inoculation relative to control. The data set is classed as organism-based. As to conditions: in vivo. Set-up: dose 5 mg/kg, route intraperitoneal. A digest of the protocol:
as §2

For data set [6], the system named is Mus musculus. Nature of the data set: Toxicity in mouse P388 cells allografted CD2F1 mouse assessed as body weight loss at 80 mg/kg, ip of total 9 doses starting 24 hrs post tumor inoculation measured on day 5 of inoculation relative to control. The note with it: in vivo. The data set is classed as organism-based. On the set-up: dose 80 mg/kg, route intraperitoneal. A digest of the protocol:
as §2

The subject of data set [7] is Mus musculus. Nature of the data set: Toxicity in mouse P388 cells allografted CD2F1 mouse assessed as mouse survival at 40 mg/kg, ip of total 9 doses starting 24 hrs post tumor inoculation measured on day 5 of inoculation relative to control. Set-up: dose 40 mg/kg, route intraperitoneal. The data set is classed as organism-based. As to conditions: in vivo. In outline:
(§3)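 Male CD2F1 mice bearing ip P388 leukemia (6×10^6 cells) were dosed ip with nine daily doses in distilled water–Tween 80 suspension, starting 24 h after inoculation. Survivors per group of 6 were counted on day 5, i.e. 4 days after the first dose. Body-weight change of treated minus control mice was also recorded.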

The test system of data set [8] is Mus musculus. Kind of data set: Toxicity in mouse P388 cells allografted CD2F1 mouse assessed as mouse survival at 20 mg/kg, ip of total 9 doses starting 24 hrs post tumor inoculation measured on day 5 of inoculation relative to control. The data set is classed as organism-based. On the set-up: dose 20 mg/kg, route intraperitoneal. The note with it: in vivo. In outline: as §3

Data set [9] has as its system Mus musculus. Kind of data set: Toxicity in mouse P388 cells allografted CD2F1 mouse assessed as mouse survival at 10 mg/kg, ip of total 9 doses starting 24 hrs post tumor inoculation measured on day 5 of inoculation relative to control. The data set is classed as organism-based. Set-up: dose 10 mg/kg, route intraperitoneal. As to conditions: in vivo. A digest of the protocol: as §3

The subject of data set [10] is Mus musculus. Kind of data set: Toxicity in mouse P388 cells allografted CD2F1 mouse assessed as mouse survival at 5 mg/kg, ip of total 9 doses starting 24 hrs post tumor inoculation measured on day 5 of inoculation relative to control. Set-up: dose 5 mg/kg, route intraperitoneal. The note with it: in vivo. The data set is classed as organism-based. In outline: as §3

Data set [11] deals with Mus musculus. Kind of data set: Toxicity in mouse P388 cells allografted CD2F1 mouse assessed as mouse survival at 80 mg/kg, ip of total 9 doses starting 24 hrs post tumor inoculation measured on day 5 of inoculation relative to control. The data set is classed as organism-based. On the set-up: dose 80 mg/kg, route intraperitoneal. The note with it: in vivo. In outline: as §3

The test system of data set [12] is P388. Kind of data set: Antitumor activity against mouse P388 cells allografted in CD2F1 mouse assessed as increase in mouse survival at 40 mg/kg, ip of total 9 doses starting 24 hrs post tumor inoculation measured on day 5 of inoculation relative to control. The data set is classed as functional. The note with it: route intraperitoneal. In outline:
as §1

The test system of data set [13] is P388. Nature of the data set: Antitumor activity against mouse P388 cells allografted in CD2F1 mouse assessed as increase in mouse survival at 20 mg/kg, ip of total 9 doses starting 24 hrs post tumor inoculation measured on day 5 of inoculation relative to control. The data set is classed as functional. The note with it: route intraperitoneal. In outline:
as §1

For data set [14], the system named is P388. Kind of data set: Antitumor activity against mouse P388 cells allografted in CD2F1 mouse assessed as increase in mouse survival at 10 mg/kg, ip of total 9 doses starting 24 hrs post tumor inoculation measured on day 5 of inoculation relative to control. The data set is classed as functional. The note with it: route intraperitoneal. In outline: as §1

Data set [15] has as its system P388. Nature of the data set: Antitumor activity against mouse P388 cells allografted in CD2F1 mouse assessed as increase in mouse survival at 5 mg/kg, ip of total 9 doses starting 24 hrs post tumor inoculation measured on day 5 of inoculation relative to control. The data set is classed as functional. As to conditions: route intraperitoneal. In outline: as §1
Data set [16] has as its system Mus musculus. Nature of the data set: Toxicity in mouse P388 cells allografted CD2F1 mouse assessed as body weight loss at 50 mg/kg, ip of total 9 doses starting 24 hrs post tumor inoculation measured on day 5 of inoculation relative to control. The data set is classed as organism-based. On the set-up: dose 50 mg/kg, route intraperitoneal. As to conditions: in vivo. A digest of the protocol:
as §2

The test system of data set [17] is Mus musculus. Kind of data set: Toxicity in mouse P388 cells allografted CD2F1 mouse assessed as body weight loss at 25 mg/kg, ip of total 9 doses starting 24 hrs post tumor inoculation measured on day 5 of inoculation relative to control. The data set is classed as organism-based. On the set-up: dose 25 mg/kg, route intraperitoneal. As to conditions: in vivo. In outline:
as §2

The test system of data set [18] is Mus musculus. Kind of data set: Toxicity in mouse P388 cells allografted CD2F1 mouse assessed as body weight loss at 12.5 mg/kg, ip of total 9 doses starting 24 hrs post tumor inoculation measured on day 5 of inoculation relative to control. The data set is classed as organism-based. Set-up: dose 12.5 mg/kg, route intraperitoneal. As to conditions: in vivo. A digest of the protocol: as §2

For data set [19], the system named is Mus musculus. Kind of data set: Toxicity in mouse P388 cells allografted CD2F1 mouse assessed as body weight loss at 6.25 mg/kg, ip of total 9 doses starting 24 hrs post tumor inoculation measured on day 5 of inoculation relative to control. The data set is classed as organism-based. On the set-up: dose 6.25 mg/kg, route intraperitoneal. The note with it: in vivo. In outline:
as §2

Data set [20] deals with Mus musculus. Kind of data set: Toxicity in mouse P388 cells allografted CD2F1 mouse assessed as body weight loss at 3.12 mg/kg, ip of total 9 doses starting 24 hrs post tumor inoculation measured on day 5 of inoculation relative to control. The data set is classed as organism-based. On the set-up: dose 3.12 mg/kg, route intraperitoneal. The note with it: in vivo. A digest of the protocol:
as §2

Data set [21] deals with Mus musculus. Kind of data set: Toxicity in mouse P388 cells allografted CD2F1 mouse assessed as mouse survival at 25 mg/kg, ip of total 9 doses starting 24 hrs post tumor inoculation measured on day 5 of inoculation relative to control. The data set is classed as organism-based. Set-up: dose 25 mg/kg, route intraperitoneal. As to conditions: in vivo. A digest of the protocol:
as §3

Data set [22] concerns Mus musculus. Kind of data set: Toxicity in mouse P388 cells allografted CD2F1 mouse assessed as mouse survival at 12.5 mg/kg, ip of total 9 doses starting 24 hrs post tumor inoculation measured on day 5 of inoculation relative to control. The data set is classed as organism-based. Set-up: dose 12.5 mg/kg, route intraperitoneal. As to conditions: in vivo. A digest of the protocol: as §3

In data set [23] the test system is Mus musculus. Kind of data set: Toxicity in mouse P388 cells allografted CD2F1 mouse assessed as mouse survival at 6.25 mg/kg, ip of total 9 doses starting 24 hrs post tumor inoculation measured on day 5 of inoculation relative to control. The data set is classed as organism-based. As to conditions: in vivo. Set-up: dose 6.25 mg/kg, route intraperitoneal. A digest of the protocol: as §3

Data set [24] relates to Mus musculus. Nature of the data set: Toxicity in mouse P388 cells allografted CD2F1 mouse assessed as mouse survival at 3.12 mg/kg, ip of total 9 doses starting 24 hrs post tumor inoculation measured on day 5 of inoculation relative to control. The data set is classed as organism-based. On the set-up: dose 3.12 mg/kg, route intraperitoneal. As to conditions: in vivo. A digest of the protocol:
as §3

Data set [25] has as its system P388. Kind of data set: Antitumor activity against mouse P388 cells allografted in CD2F1 mouse assessed as increase in mouse survival at 50 mg/kg, ip of total 9 doses starting 24 hrs post tumor inoculation measured on day 5 of inoculation relative to control. The data set is classed as functional. The note with it: route intraperitoneal. A digest of the protocol:
as §1

The test system of data set [26] is P388. Nature of the data set: Antitumor activity against mouse P388 cells allografted in CD2F1 mouse assessed as increase in mouse survival at 25 mg/kg, ip of total 9 doses starting 24 hrs post tumor inoculation measured on day 5 of inoculation relative to control. The data set is classed as functional. The note with it: route intraperitoneal. A digest of the protocol:
as §1

Data set [27] has as its system P388. Nature of the data set: Antitumor activity against mouse P388 cells allografted in CD2F1 mouse assessed as increase in mouse survival at 12.5 mg/kg, ip of total 9 doses starting 24 hrs post tumor inoculation measured on day 5 of inoculation relative to control. The note with it: route intraperitoneal. The data set is classed as functional. In outline:
as §1

Data set [28] relates to P388. Kind of data set: Antitumor activity against mouse P388 cells allografted in CD2F1 mouse assessed as increase in mouse survival at 6.25 mg/kg, ip of total 9 doses starting 24 hrs post tumor inoculation measured on day 5 of inoculation relative to control. The note with it: route intraperitoneal. The data set is classed as functional. A digest of the protocol:
as §1

For data set [29], the system named is P388. Nature of the data set: Antitumor activity against mouse P388 cells allografted in CD2F1 mouse assessed as increase in mouse survival at 3.12 mg/kg, ip of total 9 doses starting 24 hrs post tumor inoculation measured on day 5 of inoculation relative to control. The data set is classed as functional. As to conditions: route intraperitoneal. A digest of the protocol:
as §1

Drawing on ChEMBL document CHEMBL3243962, “Antileukemic activity of derivatives of 1,2-dimethyl-3,4-bis(hydroxymethyl)-5-phenylpyrrole bis(N-methylcarbamate)” (J Med Chem, 1979), this text covers T/C and Activity for two compounds.

Turning to `CNC(=O)OCc1c(COC(=O)NC)c(-c2ccc(S(=O)(=O)c3ccccc3)cc2)n(C)c1C`, the T/C with P388 [1] worked out at 153%; with P388 [12], 153%; in the data set on P388 [13], 146%; in the data set on P388 [14], 136%; in the data set on P388 [15] it was 137%. Moreover, the Activity is listed as 3.1 g in the data set on Mus musculus [2]; 1.9 g with Mus musculus [3]; 0.9 g in the data set on Mus musculus [4]; 1.3 g in the data set on Mus musculus [5]; 3.6 g in the data set on Mus musculus [6]; “Non-toxic” in the data set on Mus musculus [7]. Moreover, the Activity result in the data set with Mus musculus [8], with Mus musculus [9], with Mus musculus [10] and in the data set on Mus musculus [11] was “Non-toxic” throughout.
Turning to `CNC(=O)OCc1c(COC(=O)NC)c(-c2ccc(SC)cc2)n(C)c1C`, the Activity with Mus musculus [16] is listed as 2.9 g; in the data set with Mus musculus [17], 3.1 g; in the data set on Mus musculus [18], 4.3 g; in the data set on Mus musculus [19], 1.4 g; in the data set on Mus musculus [20], 2.1 g; in the data set with Mus musculus [21], “Non-toxic”. The Activity entry in the data set on Mus musculus [22], with Mus musculus [23] and in the data set with Mus musculus [24] was “Non-toxic” throughout. In addition, the T/C stood at 150% with P388 [25]; 144% in the data set with P388 [26]; 144% with P388 [27]; 143% in the data set on P388 [28]; 187% in the data set with P388 [29].
